Legend:
Type in all cases: functional, cell-based
MCF7 = test: Cytotoxicity against human MCF7 cells after 24 to 48 hrs by MTT assay
NCI-H460 = test: Cytotoxicity against human H460 cells after 24 to 48 hrs by MTT assay
Method in brief: (§1)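 Treatment began 24 h after seeding. Compounds were dissolved in DMSO and diluted in DMEM to final 1, 5, 10, 20 and 40 μM, then incubated 24 or 48 h. MTT (0.5 mg/ml) was added for 3 h at 37 °C, formazan dissolved in DMSO, and absorbance read at 595 nm. Each assay was run in triplicate. IC50 came from nonlinear regression of a sigmoid dose-response curve, accepted when R^2 >0.95.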

SH-SY5Y = test: Cytotoxicity against human SH-SY5Y cells after 24 to 48 hrs by MTT assay; method in brief: as §1
HepG2 = test: Cytotoxicity against human HepG2 cells after 24 to 48 hrs by MTT assay; method in brief: as §1

| SMILES | IC50 (MCF7) | IC50 (NCI-H460) | IC50 (SH-SY5Y) | IC50 (HepG2) |
| --- | --- | --- | --- | --- |
| COc1cc(/C=C/C(=O)/C=C/c2nc3cc(C)ccc3n2C)ccc1O | 4.5 µM | 7.7 µM | 4.7 µM | 4.2 µM |
| CC(=O)O[C@H]1C(=O)[C@@]2(C)[C@H]([C@H](OC(=O)c3ccccc3)[C@]3(O)C[C@H](OC(=O)[C@H](O)[C@@H](NC(=O)c4ccccc4)c4ccccc4)C(C)=C1C3(C)C)[C@]1(OC(C)=O)CO[C@@H]1C[C@@H]2O [PACLITAXEL] |  | 0.008 µM | 0.004 µM | 0.007 µM |
| COc1cc(/C=C/C(=O)/C=C/c2nc3cc([N+](=O)[O-])ccc3n2C)ccc1O | 3.7 µM | 6.7 µM | 4.6 µM | 3.7 µM |
| COc1ccc(/C=C/C(=O)/C=C/c2nc3ccccc3n2C)cc1O | 3.6 µM | 6.9 µM | 4.8 µM | 2.9 µM |
| COc1ccc(/C=C/C(=O)/C=C/c2nc3c(C)c(C)ccc3n2C)cc1O | 3.5 µM | 7.3 µM | 4.8 µM | 3.9 µM |
| COc1ccc(/C=C/C(=O)/C=C/c2nc3c(C)cccc3n2C)cc1O | 7.4 µM | 25.4 µM | 19.1 µM | 14.7 µM |
| COc1ccc(/C=C/C(=O)/C=C/c2nc3cc(C)ccc3n2C)cc1O | 3.6 µM | 7.7 µM | 4.8 µM | 3.3 µM |
| COc1ccc(/C=C/C(=O)/C=C/c2nc3cc(Cl)ccc3n2C)cc1O | 3.5 µM | 7.3 µM | 4.8 µM | 4.1 µM |
| COc1cc(/C=C/C(=O)CC(=O)/C=C/c2ccc(O)c(OC)c2)ccc1O [CURCUMIN] | 49.8 µM | 51.3 µM | 105 µM | 87.5 µM |
| COc1cc(/C=C/C(=O)/C=C/c2nc3c(C)c(C)ccc3n2C)ccc1O | 14.1 µM | 31.9 µM | 19 µM | 8.5 µM |
| COc1cc(/C=C/C(=O)/C=C/c2nc3cc(Cl)ccc3n2C)ccc1O | 4.4 µM | 8.9 µM | 4.7 µM | 4 µM |
| COc1cc(/C=C/C(=O)/C=C/c2nc3cc(O)ccc3n2C)ccc1O | 2.9 µM | 7.6 µM | 4.8 µM | 3.6 µM |
| COc1ccc2c(c1)nc(/C=C/C(=O)/C=C/c1ccc(O)c(OC)c1)n2C | 3.9 µM | 12.7 µM | 4.8 µM | 3.8 µM |
| COc1ccc(/C=C/C(=O)/C=C/c2nc3cc([N+](=O)[O-])ccc3n2C)cc1O | 4.8 µM | 10.5 µM | 8.1 µM | 4.6 µM |
| COc1ccc(/C=C/C(=O)/C=C/c2nc3cc(O)ccc3n2C)cc1O | 1.9 µM | 7.2 µM | 4.6 µM | 3.7 µM |
| COc1cc(/C=C/C(=O)/C=C/c2nc3c(C)cccc3n2C)ccc1O | 3.5 µM | 3 µM | 1 µM | 1.9 µM |
| COc1cc(/C=C/C(=O)/C=C/c2nc3ccccc3n2C)ccc1O | 3.7 µM | 7 µM | 4.7 µM | 2.9 µM |
| COc1ccc2c(c1)nc(/C=C/C(=O)/C=C/c1ccc(OC)c(O)c1)n2C | 3.7 µM | 11.7 µM | 4.8 µM | 4.2 µM |
